{"data": "Published values gathered from unrelated publications", "organism": "Pseudomonas aeruginosa", "note": "Protocols differ between the studies behind these lines."}
{"Compound": "CC(C)(O/N=C(\\C(=O)N[C@@H]1C(=O)N2C(C(=O)[O-])=C(C[n+]3ccccc3)CS[C@H]12)c1csc(N)n1)C(=O)O", "read-out": "microbial growth", "strain": "PAO1", "measurement": "MIC90", "result": "4 µg/mL"}
{"Compound": "Cc1ccccc1NC(=O)C=Cc1ccc(O)c(O)c1", "read-out": "microbial growth", "technique": "broth dilution", "strain": "ATCC27853", "measurement": "MIC", "result": "8 µg/mL"}
{"Compound": "O=C(O)c1cn(C2CC2)c2cc(N3CCNCC3)c(F)cc2c1=O", "read-out": "microbial growth", "strain": "ATCC27853", "measurement": "MIC", "result": "2 µM"}
{"Compound": "Cc1[nH]c(C(=O)Nc2ccc(C(=O)NCc3n[nH]c(=O)o3)cc2N2CCN(C(=O)OC(C)(C)C)CC2)c(Cl)c1Cl", "read-out": "microbial growth", "technique": "broth dilution", "strain": "ATCC27853", "measurement": "MIC", "result": "> 32 µg/mL"}
{"Compound": "OC(C#Cc1ccc(F)c(F)c1)c1ccccc1Cl (stereo not drawn)", "read-out": "microbial growth", "technique": "absorbance", "concentration": "100 µM", "time": "24 h", "measurement": "activity vs control", "result": "97%"}
{"Compound": "Cc1[nH]c(C(=O)Nc2ccc(-c3n[nH]c(=O)o3)cc2N2CCC[C@H](N)C2)c(Cl)c1Cl.Cl", "read-out": "microbial growth", "technique": "broth dilution", "strain": "ATCC27853", "measurement": "MIC", "result": "16 µg/mL"}
{"Compound": "CC(C)(O/N=C(\\C(=O)N[C@@H]1C(=O)N2C(C(=O)[O-])=C(C[n+]3ccccc3)CS[C@H]12)c1csc(N)n1)C(=O)O", "read-out": "microbial growth", "technique": "disc diffusion", "concentration": "2000 µg/mL", "time": "24 h", "measurement": "inhibition zone", "result": "9.5 mm"}
{"Compound": "COc1cccc(C(=O)C#Cc2ccc(O)c(OC)c2)c1", "read-out": "microbial growth", "technique": "absorbance", "concentration": "10 µM", "time": "24 h", "measurement": "activity vs control", "result": "87%"}
{"Compound": "O=C(C=Cc1ccc(O)c(O)c1)OCc1ccccc1", "read-out": "microbial growth", "technique": "broth dilution", "strain": "ATCC27853", "measurement": "MIC", "result": "8 µg/mL"}
{"Compound": "Cc1[nH]c(C(=O)Nc2ccc(C(=O)NCc3n[nH]c(=O)o3)cc2N2CCNCC2)c(Cl)c1Cl.Cl", "read-out": "microbial growth", "technique": "broth dilution", "strain": "ATCC27853", "measurement": "MIC", "result": "> 32 µg/mL"}
{"Compound": "COc1cc(C#CC(O)CC(C)C)ccc1O (stereo not drawn)", "read-out": "microbial growth", "technique": "absorbance", "concentration": "100 µM", "time": "24 h", "measurement": "activity vs control", "result": "93%"}
{"Compound": "COc1cc(C=Nc2ccccc2Br)ccc1O", "read-out": "microbial growth", "technique": "disc diffusion", "concentration": "2000 µg/mL", "time": "24 h", "measurement": "inhibition zone", "result": "14.2 mm"}
{"Compound": "Cl.N[C@@H]1CCN(c2cc(C(=O)NCC(=O)O)ccc2NC(=O)c2cc(Br)c(Br)[nH]2)C1", "read-out": "microbial growth", "technique": "broth dilution", "strain": "ATCC27853", "measurement": "MIC", "result": "> 32 µg/mL"}
{"Compound": "C[C@@H](O)[C@H]1C(=O)N2C(C(=O)O)=C(S[C@@H]3CN[C@H](C(=O)N(C)C)C3)[C@H](C)[C@H]12", "read-out": "microbial growth", "technique": "broth dilution", "strain": "ATCC27853", "time": "20 h", "measurement": "MIC", "result": "< 0.5 µg/mL"}
{"Compound": "CC(C)NCC(COc1cccc2ccccc12)OC(=O)C=Cc1ccc(O)c(O)c1 (stereo not drawn)", "read-out": "microbial growth", "technique": "broth dilution", "strain": "ATCC27853", "measurement": "MIC", "result": "64 µg/mL"}
{"Compound": "COc1cccc(C(O)C#Cc2ccc(O)c(OC)c2)c1 (stereo not drawn)", "read-out": "microbial growth", "technique": "absorbance", "concentration": "10 µM", "time": "24 h", "measurement": "activity vs control", "result": "96%"}
{"Compound": "O=C(C=Cc1ccc(O)c(O)c1)Oc1ccccc1", "read-out": "microbial growth", "technique": "broth dilution", "strain": "ATCC27853", "measurement": "MIC", "result": "8 µg/mL"}
{"Compound": "COc1cc(-c2[nH]nnc2C(=O)c2ccccc2)ccc1O", "read-out": "microbial growth", "technique": "absorbance", "concentration": "10 µM", "time": "24 h", "measurement": "activity vs control", "result": "95%"}
{"Compound": "CC(C)(C)OC(=O)N[C@@H]1CCN(c2cc(C(=O)NCC(=O)O)ccc2NC(=O)c2cc(Br)c(Br)[nH]2)C1", "read-out": "microbial growth", "technique": "broth dilution", "strain": "ATCC27853", "measurement": "MIC", "result": "> 32 µg/mL"}
{"Compound": "COc1ccccc1C(=O)C#Cc1ccc(F)c(F)c1", "read-out": "microbial growth", "technique": "absorbance", "concentration": "10 µM", "time": "24 h", "measurement": "activity vs control", "result": "86%"}
{"Compound": "C[C@H]1COc2c(N3CCN(C)CC3)c(F)cc3c(=O)c(C(=O)O)cn1c23", "read-out": "microbial killing", "strain": "ATCC47085", "measurement": "MBC", "result": "7.81 µg/mL"}
{"Compound": "C[C@@H](O)[C@H]1C(=O)N2C(C(=O)O)=C(SCCN=CN)C[C@H]12", "read-out": "microbial growth", "technique": "disc diffusion", "concentration": "2000 µg/mL", "time": "24 h", "measurement": "inhibition zone", "result": "17 mm"}
{"Compound": "Cc1[nH]c(C(=O)Nc2ccc(C(=O)NCC(=O)O)cc2N2CC[C@H](NC(=O)OC(C)(C)C)C2)c(Cl)c1Cl", "read-out": "microbial growth", "technique": "broth dilution", "strain": "ATCC27853", "measurement": "MIC", "result": "> 32 µg/mL"}
{"Compound": "CCCC(=O)C#Cc1ccc(O)c(OC)c1", "read-out": "microbial growth", "technique": "absorbance", "concentration": "100 µM", "time": "24 h", "measurement": "activity vs control", "result": "94%"}
{"Compound": "Nc1ccccc1OC(=O)C=Cc1ccc(O)c(O)c1", "read-out": "microbial growth", "technique": "broth dilution", "strain": "ATCC27853", "measurement": "MIC", "result": "32 µg/mL"}
{"Compound": "Cc1[nH]c(C(=O)Nc2ccc(C(=O)NCC(=O)O)cc2N2CC[C@H](N)C2)c(Cl)c1Cl.Cl", "read-out": "microbial growth", "technique": "broth dilution", "strain": "ATCC27853", "measurement": "MIC", "result": "> 32 µg/mL"}
{"Compound": "Cc1ccc(C(=O)C#Cc2ccc(F)c(F)c2)cc1", "read-out": "microbial growth", "technique": "absorbance", "concentration": "100 µM", "time": "24 h", "measurement": "activity vs control", "result": "96%"}
